From ChEMBL document CHEMBL4041500, “Attenuation of Mycobacterium species through direct and macrophage mediated pathway by unsymmetrical diaryl urea” (Eur J Med Chem, 2017)
Values after ≈ are worked out from the molar mass of the structure shown. Active and inactive are the calls of the source. The rule behind the calls is not given here.

Columns and labels:
[1] = tested on: Mycolicibacterium smegmatis; experiment: Antimycobacterial activity against Mycobacterium smegmatis MC2 155 after 48 hrs by serial dilution method; format: functional; settings: str. MC2 155, 48 h
How it was run: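 M. smegmatis grown in Middlebrook 7H9 with 10% albumin–dextrose complex and 0.03% Tween80 at 37 °C. Twofold serial dilutions of compound were combined with mid-log culture diluted to OD570 0.01, giving a final range of […] in 7H9 broth. Incubated in ambient air at 37 °C for 48 h. MIC taken as the lowest concentration preventing visible growth.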

[2] = tested on: Mycobacterium tuberculosis; experiment: Antimycobacterial activity against Mycobacterium tuberculosis MC2 6030 after 2 to 3 weeks by agar plate method; format: functional
How it was run: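 Strain mc²6030 is a pantothenate auxotroph lacking RD1, grown at 37 °C in Sauton's medium plus 20 μg/ml pantothenic acid. Serial 10-fold dilutions of actively growing culture were plated on 7H10/OADC agar with 20 μg/ml pantothenic acid and increasing compound concentrations, from 10 mg/ml DMSO stocks. Plates were held 2–3 weeks at 37 °C. MIC was the concentration inhibiting 99% of growth; isoniazid served as control.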

[3] = tested on: Mycolicibacterium smegmatis; experiment: Inhibition of alpha'-mycolic acid biosynthesis in Mycobacterium smegmatis MC2 155 assessed as reduction in [1-14C]acetate incorporation at 5 times antibacterial MIC preincubated for 90 mins followed by [1-14C]acetate addition measured after 1 hr by liquid scintillation counting based TLC method; format: functional; settings: str. MC2 155
[4] = tested on: Mycobacterium tuberculosis; experiment: Antimycobacterial activity against Mycobacterium tuberculosis H37Rv ATCC 27294 after 7 days by microplate alamar blue assay; format: functional; settings: H37Rv ATCC 27294, 168 h
How it was run: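 MABA run in 7H12 medium in 96-well plates for 7 days at 37 °C. Alamar Blue and Tween 80 were then added for a further 24 h. Fluorescence was read at 530/590 nm. MIC was the lowest concentration giving a 90% fluorescence (or luminescence) reduction versus controls. Luciferase reporter strains or intracellular ATP were used for compounds with background fluorescence. Isoniazid and rifampin were run as controls.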

[5] = tested on: Mycolicibacterium smegmatis; experiment: Inhibition of epoxy-mycolic acid biosynthesis in Mycobacterium smegmatis MC2 155 assessed as reduction in [1-14C]acetate incorporation at 5 times antibacterial MIC preincubated for 90 mins followed by [1-14C]acetate addition measured after 1 hr by liquid scintillation counting based TLC method; format: functional; settings: str. MC2 155
[6] = tested on: HepG2; experiment: Cytotoxicity against human HepG2 cells assessed as reduction in cell viability after 72 hrs by MTT assay; format: cell-based; settings: hepg2, 72 h
How it was run: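 HepG2 cells grown in Eagle's MEM with 10% FBS at 37 °C and 5% CO2. Cells were scraped, resuspended at ~1 × 10^6 cells/mL, plated and left 24 h, then exposed to compound at 400 to 0.2 µg/mL for 72 h. Viability read by MTT assay. IC50 (50% loss of viability) taken from a dose–response curve versus log10 concentration.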

[7] = tested on: Peritoneal macrophage; experiment: Cytotoxicity against Balb/c mouse peritoneal macrophages assessed as reduction in cell viability after 48 hrs by MTT assay; format: cell-based
How it was run: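 Murine peritoneal macrophages, 1 × 10^6 cells/well, exposed to compound at 0.1 to 250 µg/ml in RPMI-1640 with 10% FBS for 48h. MTT (5 mg/ml) added for 3 h at 37°C, formazan dissolved in 0.04M HCl in isopropanol for 15 min at room temperature, absorbance read at 570 nm. IC50 (50% loss of viability) taken from a dose–response curve of percentage activity versus log10 concentration.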

[8] = tested on: Mycolicibacterium smegmatis; experiment: Inhibition of fattyacid biosynthesis in Mycobacterium smegmatis MC2 155 assessed as reduction in [1-14C]acetate incorporation at 5 times antibacterial MIC preincubated for 90 mins followed by [1-14C]acetate addition measured after 1 hr by liquid scintillation counting based TLC method; format: functional; settings: str. MC2 155
[9] = tested on: Mycolicibacterium smegmatis; experiment: Inhibition of alpha-mycolic acid biosynthesis in Mycobacterium smegmatis MC2 155 assessed as reduction in [1-14C]acetate incorporation at 5 times antibacterial MIC preincubated for 90 mins followed by [1-14C]acetate addition measured after 1 hr by liquid scintillation counting based TLC method; format: functional; settings: str. MC2 155
[10] = tested on: Mycolicibacterium smegmatis; experiment: Antimycobacterial activity against Mycobacterium smegmatis MC2 155 infected in Balb/c mouse peritoneal macrophages assessed as upregulation of IFN-gamma mRNA expression at 5 ug/ml after 6 hrs RT-PCR method; format: functional; settings: str. MC2 155
How it was run: (§1)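 BALB/c peritoneal macrophages were cultured 48 h in RPMI-1640 with 10% FBS. Cells at 2 × 10⁶/ml were infected with mid-log, PBS-washed mc²155 at a macrophage:bacteria ratio of 1:10 for 6 h, then washed three times. Compound was added at 5 µg/mL for another 6 h. Total RNA was taken up in Trizol, 1 µg was used for cDNA, and PCR ran 40 cycles (94 °C 45 s, 60 °C 1 min, 72 °C 1 min).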

[11] = tested on: Mycolicibacterium smegmatis; experiment: Antimycobacterial activity against Mycobacterium smegmatis MC2 155 infected in Balb/c mouse peritoneal macrophages assessed as upregulation of IL-12 mRNA expression at 5 ug/ml after 6 hrs RT-PCR method; format: functional; settings: str. MC2 155; how it was run: as §1
[12] = tested on: Mycolicibacterium smegmatis; experiment: Antimycobacterial activity against Mycobacterium smegmatis MC2 155 infected in Balb/c mouse peritoneal macrophages assessed as increase in iNOS2 mRNA expression at 5 ug/ml after 6 hrs RT-PCR method; format: functional; settings: str. MC2 155; how it was run: as §1
[13] = tested on: Mycolicibacterium smegmatis; experiment: Antimycobacterial activity against Mycobacterium smegmatis MC2 155 infected in Balb/c mouse peritoneal macrophages assessed as downregulation of IL-10 mRNA expression at 5 ug/ml after 6 hrs RT-PCR method; format: functional; settings: str. MC2 155; how it was run: as §1

Structure (SMILES) | MIC [1] [µg/mL] | MIC99 [2] [µg/mL] | inhibition [3] | MIC90 [4] [µg/mL] | inhibition [5] | Activity [6] [µg/mL] | Activity [7] [µg/mL] | inhibition [8] | inhibition [9] | Activity [10] | Activity [11] | Activity [12] | Activity [13]
CC(C)=CCOc1ccc(NC(=O)Nc2ccccc2)cc1 | 25 (≈ 84.4 µM) | 30 (≈ 101 µM) | inactive | 43.1 (≈ 145 µM) | inactive | 124.7 | 109.5 | inactive | inactive |  |  |  | 
CC(C)=CCOc1cccc(NC(=O)Nc2cccc(C#N)c2)c1 | 25 (≈ 77.8 µM) |  | inactive | 9.2 (≈ 28.6 µM) | Active | 172.6 | 159.4 | inactive | inactive | Active | Active | Active | Active
CC(C)=CCOc1cccc(NC(=O)Nc2cccc([N+](=O)[O-])c2)c1 | 3.21 (≈ 9.4 µM) | 2 (≈ 5.86 µM) | inactive | 6 (≈ 17.6 µM) | Active | 113.7 | 94.1 | inactive | inactive | inactive | inactive | Active | Active
CCCCOc1ccc(NC(=O)Nc2ccccc2C)cc1 | 100 (≈ 335 µM) | 100 (≈ 335 µM) | inactive | 7 (≈ 23.5 µM) | Active | 130.5 | 125.7 | inactive | inactive |  |  |  | 
CC(C)=CCOc1cccc(NC(=O)Nc2ccccc2C)c1 | 12.5 (≈ 40.3 µM) | 1 (≈ 3.22 µM) | inactive | 5.2 (≈ 16.8 µM) | Active | 163.4 | 140.5 | inactive | inactive | Active | Active | Active | Active
CC(C)=CCOc1cccc(NC(=O)Nc2cccc(C(=O)O)c2)c1 | 12.5 (≈ 36.7 µM) |  | inactive | 16.5 (≈ 48.5 µM) | Active | 132.6 | 120.4 | inactive | inactive |  |  |  | 
